In brackets after ≈: the same amount, converted by molar mass. Bridge positions count the residues as written; N and C are the ends. Square brackets hold non-standard residues; d marks the D form. Peptide text beside a SMILES is read from it. * marks the point of attachment. Octanoyl(6-Me) = CCC(C)CCCCC(=O)*; Orn = NCCC[C@H](N)C(=O)O; Dab = NCC[C@H](N)C(=O)O
What was measured:
Escherichia coli = experiment: Antibacterial activity against drug-sensitive Escherichia coli K-12 W3110 after 20 hrs by liquid microdilution method; assay type: functional; details: K-12 substr. W3110, 20 h
In short: (§1)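 Two-fold serial dilutions of compound in Mueller–Hinton broth, inoculated with 1 × 10^4 cells and cultured at 37 °C for 20 h in microtiter wells.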

Bacillus subtilis = experiment: Antibacterial activity against drug-sensitive Bacillus subtilis 168 after 20 hrs by liquid microdilution method; assay type: functional; details: subsp. subtilis str. 168, 20 h; in short: as §1
[1] = Hemolytic activity in rabbit RBC at 10 uM after 20 mins relative to control; assay type: ADME, cell-based, Oryctolagus cuniculus, Erythrocyte; details: rabbit red blood cells (erythrocytes), read-out: Activity
In short: (§2)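 Rabbit erythrocytes suspended in 150 mM NaCl/10 mM Hepes-NaOH, pH 7.4, at 0.5% hematocrit (final) and incubated with compound at 37 °C. The table footnote gives 20 min; the methods section gives 30 min. Hemolysis was read as absorbance at 540 nm, with 50 µM lysolecithin defining 100% hemolysis.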

[2] = Hemolytic activity in rabbit RBC at 50 uM after 20 mins relative to control; assay type: ADME, cell-based, Oryctolagus cuniculus, Erythrocyte; details: rabbit red blood cells (erythrocytes), read-out: Activity; in short: as §2
Pseudomonas aeruginosa = experiment: Antibacterial activity against drug-sensitive Pseudomonas aeruginosa PAO1 after 20 hrs by liquid microdilution method; assay type: functional; details: PAO1, 20 h; in short: as §1
Enterococcus faecalis [3] = experiment: Antibacterial activity against vancomycin-resistant Enterococcus faecalis MS29016 after 18 to 20 hrs by agar dilution method; assay type: functional
In short: (§3)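 Agar dilution per CLSI. Overnight broth cultures were diluted 100-fold, and one loopful (about 10^5 to 10^4 CFU) was spotted onto agar plates containing the CD. Growth was scored after 18–20 h at 37 °C. MIC values are in µM.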

[4] = Hemolytic activity in rabbit RBC at 20 uM after 20 mins relative to control; assay type: ADME, cell-based, Oryctolagus cuniculus, Erythrocyte; details: rabbit red blood cells (erythrocytes), read-out: Activity; in short: as §2
[5] = Hemolytic activity in rabbit RBC at 5 uM after 20 mins relative to control; assay type: ADME, cell-based, Oryctolagus cuniculus, Erythrocyte; details: rabbit red blood cells (erythrocytes), read-out: Activity; in short: as §2
[6] = Hemolytic activity in rabbit RBC at 1 uM after 20 mins relative to control; assay type: ADME, cell-based, Oryctolagus cuniculus, Erythrocyte; details: rabbit red blood cells (erythrocytes), read-out: Activity; in short: as §2
Salmonella typhimurium = experiment: Antibacterial activity against drug-sensitive Salmonella typhimurium LT2 after 20 hrs by liquid microdilution method; assay type: functional, Salmonella enterica subsp. enterica serovar Typhimurium; details: Salmonella enterica, LT2, 20 h; in short: as §1
Staphylococcus aureus [7] = experiment: Antibacterial activity against methicillin-resistant Staphylococcus aureus MS29202 after 18 to 20 hrs by agar dilution method; assay type: functional; in short: as §3
Enterococcus faecium = experiment: Antibacterial activity against drug-resistant Enterococcus faecium MS29120 after 18 to 20 hrs by agar dilution method; assay type: functional; in short: as §3
[8] = Lipophilicity, log P of the compound; assay type: physicochemical; details: octanol/water
Enterococcus faecalis [9] = experiment: Antibacterial activity against drug-resistant Enterococcus faecalis MS29030 after 18 to 20 hrs by agar dilution method; assay type: functional; in short: as §3
Streptococcus agalactiae = experiment: Antibacterial activity against drug-resistant Streptococcus agalactiae B1 after 18 to 20 hrs by agar dilution method; assay type: functional; in short: as §3
[10] = Hemolytic activity in rabbit RBC at 2 uM after 20 mins relative to control; assay type: ADME, cell-based, Oryctolagus cuniculus, Erythrocyte; details: rabbit red blood cells (erythrocytes), read-out: Activity; in short: as §2
Staphylococcus aureus [11] = experiment: Antibacterial activity against methicillin-sensitive Staphylococcus aureus FDA 209P after 20 hrs by liquid microdilution method; assay type: functional; in short: as §1

CCCCCCC(N)c1cn(C[C@H]2O[C@@H]3O[C@H]4[C@H](O)[C@@H](O)[C@@H](O[C@H]5[C@H](O)[C@@H](O)[C@@H](O[C@H]6[C@H](O)[C@@H](O)[C@@H](O[C@H]7[C@H](O)[C@@H](O)[C@@H](O[C@H]8[C@H](O)[C@@H](O)[C@@H](O[C@H]9[C@H](O)[C@@H](O)[C@@H](O[C@H]2[C@H](O)[C@H]3O)O[C@@H]9Cn2cc(C(N)CCCCCC)nn2)O[C@@H]8Cn2cc(C(N)CCCCCC)nn2)O[C@@H]7Cn2cc(C(N)CCCCCC)nn2)O[C@@H]6Cn2cc(C(N)CCCCCC)nn2)O[C@@H]5Cn2cc(C(N)CCCCCC)nn2)O[C@@H]4Cn2cc(C(N)CCCCCC)nn2)nn1 (some centres not stated)
MIC (Escherichia coli): 10 µM (≈ 22.8 µg/mL)
MIC (Bacillus subtilis): 5 µM (≈ 11.4 µg/mL)
hemolysis at 20 min, 10 µM [1]: 109%
hemolysis at 20 min, 50 µM [2]: 118%
MIC (Pseudomonas aeruginosa): 21 µM (≈ 48 µg/mL)
MIC (Enterococcus faecalis [3]): 21 µM (≈ 48 µg/mL)
hemolysis at 20 min, 20 µM [4]: 113%
hemolysis at 20 min, 5 µM [5]: 101%
hemolysis at 20 min, 1 µM [6]: 10%
MIC (Salmonella typhimurium): 10 µM (≈ 22.8 µg/mL)
MIC (Staphylococcus aureus [7]): 10 µM (≈ 22.8 µg/mL)
MIC (Enterococcus faecium): 21 µM (≈ 48 µg/mL)
logP [8]: -0.18
MIC (Enterococcus faecalis [9]): 42 µM (≈ 96 µg/mL)
MIC (Streptococcus agalactiae): 10 µM (≈ 22.8 µg/mL)
hemolysis at 20 min, 2 µM [10]: 37%
MIC (Staphylococcus aureus [11]): 3 to 10 µM (≈ 6.85 to 22.8 µg/mL)

NC(CCc1ccccc1)c1cn(C[C@H]2O[C@@H]3O[C@H]4[C@H](O)[C@@H](O)[C@@H](O[C@H]5[C@H](O)[C@@H](O)[C@@H](O[C@H]6[C@H](O)[C@@H](O)[C@@H](O[C@H]7[C@H](O)[C@@H](O)[C@@H](O[C@H]8[C@H](O)[C@@H](O)[C@@H](O[C@H]9[C@H](O)[C@@H](O)[C@@H](O[C@H]2[C@H](O)[C@H]3O)O[C@@H]9Cn2cc(C(N)CCc3ccccc3)nn2)O[C@@H]8Cn2cc(C(N)CCc3ccccc3)nn2)O[C@@H]7Cn2cc(C(N)CCc3ccccc3)nn2)O[C@@H]6Cn2cc(C(N)CCc3ccccc3)nn2)O[C@@H]5Cn2cc(C(N)CCc3ccccc3)nn2)O[C@@H]4Cn2cc(C(N)CCc3ccccc3)nn2)nn1 (some centres not stated)
MIC (Escherichia coli): 20 µM (≈ 48.5 µg/mL)
MIC (Bacillus subtilis): 5 µM (≈ 12.1 µg/mL)
hemolysis at 20 min, 10 µM [1]: 47%
hemolysis at 20 min, 50 µM [2]: 113%
MIC (Pseudomonas aeruginosa): > 40 µM
MIC (Enterococcus faecalis [3]): 40 µM (≈ 97 µg/mL)
hemolysis at 20 min, 20 µM [4]: 94%
hemolysis at 20 min, 5 µM [5]: 17%
hemolysis at 20 min, 1 µM [6]: 4%
MIC (Salmonella typhimurium): > 40 µM
MIC (Staphylococcus aureus [7]): 20 µM (≈ 48.5 µg/mL)
MIC (Enterococcus faecium): 20 µM (≈ 48.5 µg/mL)
logP [8]: -0.25
MIC (Enterococcus faecalis [9]): 40 µM (≈ 97 µg/mL)
MIC (Streptococcus agalactiae): 20 µM (≈ 48.5 µg/mL)
hemolysis at 20 min, 2 µM [10]: 6%
MIC (Staphylococcus aureus [11]): 20 µM (≈ 48.5 µg/mL)

CC(C)C[C@@H]1NC(=O)[C@H](CCCN)NC(=O)[C@H](C(C)C)NC(=O)[C@@H]2CCCN2C(=O)[C@@H](Cc2ccccc2)NC(=O)[C@H](CC(C)C)NC(=O)[C@H](CCCN)NC(=O)[C@H](C(C)C)NC(=O)[C@@H]2CCCN2C(=O)[C@@H](Cc2ccccc2)NC1=O (cyclo(V[Orn]L[dF]PV[Orn]L[dF]P))
MIC (Escherichia coli): 28 µM (≈ 32 µg/mL)
MIC (Pseudomonas aeruginosa): 56 µM (≈ 63.9 µg/mL)
MIC (Staphylococcus aureus [11]): 7 µM (≈ 7.99 µg/mL)

CCC(C)CCCCC(=O)N[C@@H](CCN)C(=O)N[C@H](C(=O)N[C@@H](CCN)C(=O)N[C@H]1CCNC(=O)[C@H]([C@@H](C)O)NC(=O)[C@H](CCN)NC(=O)[C@H](CCN)NC(=O)[C@H](CC(C)C)NC(=O)[C@@H](Cc2ccccc2)NC(=O)[C@H](CCN)NC1=O)[C@@H](C)O (some centres not stated) ({Octanoyl(6-Me)}-[Dab]T[Dab][Dab][Dab][dF]L[Dab][Dab]T; lactam 4-C)
MIC (Escherichia coli): 1 µM (≈ 1.2 µg/mL)
MIC (Bacillus subtilis): 6 µM (≈ 7.22 µg/mL)
MIC (Pseudomonas aeruginosa): 1 µM (≈ 1.2 µg/mL)
MIC (Salmonella typhimurium): 1 µM (≈ 1.2 µg/mL)
MIC (Staphylococcus aureus [11]): 23 µM (≈ 27.7 µg/mL)

— ChEMBL document CHEMBL4257484, “Membrane-active antimicrobial poly(amino-modified alkyl) β-cyclodextrins synthesized via click reactions” (Medchemcomm, 2018)
